hDAT+cocaine = human DAT dopamine uptake with cocaine, either direction | LLC-PK1 hDAT cells, [14C]-dopamine uptake with cocaine IC80; actives deviate in either direction | B-score at 10 µM | 110,000 compounds, 1.3% hits;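 active = Z score or B-score, a plate-position-corrected score, falls beyond the plate's 99.7% confidence bounds, in either direction; inactive = both scores lie inside the 99.7% bounds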
PTPN22 act = activators of human LYP (PTPN22) phosphatase; Q9Y2R2; recombinant LYP, DiFMUP fluorescence; 0 = plate median, 100 = signal doubled; activation, % at 2 µM; 96,000 compounds, 0.11% hits; AID 697;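 active = activation at 2 µM above a set limit, the mean plus 5 SD, cut at about 37% in these data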
Target sequence (Q9Y2R2 whole entry, looked up): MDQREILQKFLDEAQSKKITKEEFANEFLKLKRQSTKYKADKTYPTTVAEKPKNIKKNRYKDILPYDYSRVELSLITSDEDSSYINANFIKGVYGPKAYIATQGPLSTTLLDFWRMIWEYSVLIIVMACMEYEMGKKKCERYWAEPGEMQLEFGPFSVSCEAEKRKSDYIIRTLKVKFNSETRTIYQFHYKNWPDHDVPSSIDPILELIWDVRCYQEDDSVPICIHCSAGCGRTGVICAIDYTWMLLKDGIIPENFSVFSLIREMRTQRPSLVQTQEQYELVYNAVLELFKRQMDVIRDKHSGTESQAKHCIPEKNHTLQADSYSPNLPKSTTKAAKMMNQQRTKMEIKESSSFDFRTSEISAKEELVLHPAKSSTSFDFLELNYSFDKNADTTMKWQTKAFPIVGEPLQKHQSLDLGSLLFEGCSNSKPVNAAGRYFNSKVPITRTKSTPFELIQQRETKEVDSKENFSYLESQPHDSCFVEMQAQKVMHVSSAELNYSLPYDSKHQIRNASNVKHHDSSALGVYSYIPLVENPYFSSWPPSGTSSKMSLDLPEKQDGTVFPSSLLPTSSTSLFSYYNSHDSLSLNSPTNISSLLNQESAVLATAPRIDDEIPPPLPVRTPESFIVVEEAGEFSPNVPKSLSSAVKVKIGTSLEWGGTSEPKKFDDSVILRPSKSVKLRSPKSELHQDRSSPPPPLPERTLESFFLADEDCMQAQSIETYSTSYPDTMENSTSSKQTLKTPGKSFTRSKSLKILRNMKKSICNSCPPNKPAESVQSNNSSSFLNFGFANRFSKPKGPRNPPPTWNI
Rev-RRE block = inhibitors of HIV-1 Rev-RRE RNA interaction | P05866 | Rev peptide-RRE RNA binding, FRET | inhibition, % at 8 µM | 97,000 compounds, 0.79% hits;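 active = inhibition above the screen-wide mean plus 3 SD, cut at about 35% in these data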
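Test system: labelled RRE RNA duplex and labelled Rev peptide. Times: 5 min compound–RNA preincubation, then 15 min with peptide, 25 °C. Doses: single-dose 8 µM. Measured by: FRET, excitation 480 nm, emission 540 nm donor and 671 nm acceptor. Measure: % inhibition of FRET ratio versus controls.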
PLK1 kinase inh = PLK1 (human) kinase inhibition; recombinant PLK1 kinase, TR-FRET peptide phosphorylation; 97,000 compounds, 0.53% hits; inhibition, % at 10 µM; P53350;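 active = inhibition of 50% or more in the single-concentration screen; inactive = inhibition below 50%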
Plk1 PBD FP = blocks phosphopeptide binding to human Plk1 polo box domain; Plk1 PBD phosphopeptide binding, fluorescence polarization; 97,000 compounds, 0.13% hits; inhibition, %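 (tested at about 20 µM)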; P53350; in the data active = inhibition above about 34%, passing the limit was not always enough
PTPN22 inh 2 = LYP (human) phosphatase inhibition. Q9Y2R2. recombinant LYP catalytic domain, DiFMUP fluorescence. inhibition, % at 2 µM. 96,000 compounds, 0.21% hits;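 active = inhibition at 2 µM at or above a set limit, the screen mean plus 3 SD, cut at about 24% in these data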
Redox H2O2 DR = generates H2O2 by redox cycling, flagging false Plk1 PBD hits; shares compounds with Plk1 PBD FP; redox cycling H2O2 generation, DTT, counter-screen; EC50, µM; 120 tested, under 10 active; AID 876
LYP act confirm = confirmation of human LYP phosphatase activators; shares compounds with PTPN22 act; AID 1031; activation, % at 2 µM; Recombinant LYP, DIFMUP fluorescence, activation; zero set by plate's median compound well; 100 tested, under 10 active
Each line names hits and unclear results; the compound was inactive in the other large screens (follow-up assays come after a bar, where shown). A selection: hits, their analogues and other compounds. The true share with any hit is near 2.7%. Unless noted, the rule behind the calls is not given here.

COc1cccc(SCc2noc(C(=O)NCC3CCCO3)c2C(=O)O)c1 (stereo not given)	PTPN22 act 54 | LYP act confirm inactive
N#Cc1cc2c(nc1SC1CCCCC1O)CCCC2 (stereo not given)	none
CCc1nc2cc(Cl)c(Cl)cc2[nH]1	Plk1 PBD FP 50 | Redox H2O2 DR inactive
CCC1(CC)C(=O)C2=C3C1[C@H](C(=O)OC)C=C(C(=O)OC)C[C@H]3n1c(=O)n(-c3ccccc3)c(=O)n1[C@H]2C (stereo not given in full)	none (no result: PTPN22 act, Rev-RRE block, PLK1 kinase inh, Plk1 PBD FP, PTPN22 inh 2)
Cc1cccc2[nH]c3c(N4CCN(C(=O)c5ccco5)CC4)ncnc3c12	Plk1 PBD FP 51.3 | Redox H2O2 DR inactive
C#CCn1c(S(=O)(=O)Cc2ccc(F)cc2)nc(-c2ccccc2)c1-c1ccccc1	PTPN22 act 45 | LYP act confirm inactive
Cc1nn(C(C)C(=O)N2CCCCC2)c(=O)c2c1sc1ccccc12 (stereo not given)	Plk1 PBD FP 43.3 (no result: hDAT+cocaine) | Redox H2O2 DR inactive
C=CCc1ccc(O)c(-c2ccc(O)c(CC=C)c2)c1	none (no result: PTPN22 act, Rev-RRE block, PLK1 kinase inh, Plk1 PBD FP, PTPN22 inh 2)
O=C1CN(c2ccc(Br)cc2)C(=O)N1CC(=O)N1CCCc2ccccc21	Plk1 PBD FP 46 | Redox H2O2 DR inactive
CCOC(=O)C1=C(C)N(CCCC(=O)O)C(=O)NC1c1cccs1 (stereo not given)	none (no result: PTPN22 act, Rev-RRE block, PLK1 kinase inh, Plk1 PBD FP, PTPN22 inh 2)
COc1ccccc1C1SCCN1S(=O)(=O)c1cccc(C(F)(F)F)c1 (stereo not given)	Plk1 PBD FP 51.2 | Redox H2O2 DR inactive
CC(=O)Nc1nc(C2COc3ccccc3O2)cs1 (stereo not given)	PTPN22 act 41 | LYP act confirm inactive
CC(C)(C)NC(=O)Cn1ccc(=N)c2ccccc21	PTPN22 act 45 | LYP act confirm inactive
O=c1[nH]c(Nc2ccccc2Cl)cc2ccccc12	none (no result: PTPN22 act, Rev-RRE block, PLK1 kinase inh, Plk1 PBD FP, PTPN22 inh 2)
CCC(=O)Nc1ccccc1C(=O)NC1CCCCC1	Plk1 PBD FP 41 | Redox H2O2 DR inactive
NC(=O)c1nc(N2CCOCC2)nc(N2CCOCC2)n1	PTPN22 act 41 | LYP act confirm inactive
Cc1nnc(C)n1N1C(=O)c2cccc3cccc(c23)C1=O	none (no result: hDAT+cocaine)
O=C1CC(N(CCc2ccccc2)C(=S)Nc2cc(Cl)ccc2Cl)C(=O)N1c1c(Cl)cccc1Cl (stereo not given)	none
COc1ccc(C(=O)NCCCN2CCOCC2)cc1OC	PTPN22 act 44 | LYP act confirm inactive
COc1ccc(Nc2c(C)cccc2C)cc1	PTPN22 act 39 | LYP act confirm inactive
CC(=O)N1c2c(cc(Br)cc2S(=O)(=O)NCC2COc3ccccc3O2)CC1C (stereo not given)	PTPN22 act 38 | LYP act confirm inactive
CCOc1ccccc1N1CCN(C2=C(NS(=O)(=O)c3cccs3)C(=O)c3ccccc3C2=O)CC1	Plk1 PBD FP 58.7 | Redox H2O2 DR inactive
Cc1[nH]n2c(=O)cc(-c3ccc([N+](=O)[O-])cc3)nc2c1-c1ccccc1	Plk1 PBD FP 34.7 | Redox H2O2 DR inactive
Cc1ccc(-n2c(SCC(N)=O)nnc2-c2ccc(S(=O)(=O)N3CCCCC3)cc2)c(C)c1	none
Cc1ccc(SC(C)C(=O)NCc2cccnc2)cc1 (stereo not given)	none
O=C(CCCC1=NS(=O)(=O)c2ccccc2N1)N1CCN(c2ccccc2)CC1	PTPN22 act 40 | LYP act confirm inactive
OCCOc1ccc(C2=NCCO2)cc1	PTPN22 act 38 | LYP act confirm inactive
Nc1ncnc2c1ncn2C1OC(CO)C(O)C1N (stereo not given)	none (no result: PTPN22 act, Rev-RRE block, PLK1 kinase inh, Plk1 PBD FP, PTPN22 inh 2)
C/C(=C\C(=O)Nc1cc(C)on1)c1ccccc1	Plk1 PBD FP 40 | Redox H2O2 DR inactive
COC(=O)c1ccccc1NC1=C/C(=N\S(=O)(=O)c2cccs2)c2ccccc2C1=O	hDAT+cocaine -3, Plk1 PBD FP 56 | Redox H2O2 DR inactive
Cc1ccc(NC(=O)C2CCCN2C(=O)Oc2ccccc2)cc1 (stereo not given)	PTPN22 act 39 | LYP act confirm inactive
COc1cccc(-c2cn3nc4c(nc3n2)CCCC4)c1	none
CCOc1ccc(NC(=O)c2c(N)n(C)c(=O)[nH]c2=O)cc1	none (no result: PTPN22 act, Rev-RRE block, PLK1 kinase inh, Plk1 PBD FP, PTPN22 inh 2)
COc1ccccc1NC(C)=O	none (no result: PTPN22 act, Rev-RRE block, PLK1 kinase inh, Plk1 PBD FP, PTPN22 inh 2)
Cc1cccc(-n2cnc(C(=O)N/N=C/c3ccccc3)c2)n1	none
COc1cccc(OCC(O)CN2CCC(C)CC2)c1 (stereo not given)	none
CCOC(=O)/C(C#N)=C\c1ccc(N2CCN(C)CC2)cc1	none
CCCNC(=O)c1ccccc1NC(=O)CN(c1ccccc1OCC)S(C)(=O)=O	none
CCOc1cc(S(=O)(=O)NCc2ccccn2)ccc1Cl	PTPN22 act 37 | LYP act confirm inactive
O=C(c1cc(-c2ccccn2)nc2c(Cl)cccc12)N1CCN(C(=O)C2CCCO2)CC1 (stereo not given)	PTPN22 act 45 | LYP act confirm inactive
CCn1c(C)cc(/C=C2\SC(=O)N(CC(=O)Nc3ccc(C)c(C)c3)C2=O)c1C	none
O=C(CN1C(=O)COc2ccccc21)NCc1ccc(C(=O)O)cc1	Plk1 PBD FP 50.5 | Redox H2O2 DR inactive
NC(=O)C1CCN(C2=C(Cl)C(=O)c3ccccc3C2=O)CC1	Plk1 PBD FP 66.2 | Redox H2O2 DR inactive
O=C(Nc1ccccc1)c1ccccc1CC[N+](=O)[O-]	none
O=C(NC(NC(=S)Nc1cc(Cl)ccc1Cl)C(Cl)(Cl)Cl)c1ccco1 (stereo not given)	none
CCc1c(C)c2ccc(OCC(=O)N(C)C)c(C)c2oc1=O	none
CS(=O)(=O)N1CCN(C/C=C/c2ccccc2)CC1	Plk1 PBD FP 47 | Redox H2O2 DR inactive
COc1ccc(-c2nc(Cn3c(SCc4ccccc4F)nc4ccncc43)c(C)o2)cc1	none
CCC(=O)N1CCc2cc(Br)cc(S(=O)(=O)CCC(=O)NCC3CCCO3)c21 (stereo not given)	PTPN22 act 49 (no result: hDAT+cocaine) | LYP act confirm inactive
O=C(O)CCCCCNC(=O)c1ccccc1	none
Cc1ccc(OCC(=O)Nc2ccc(N3CCOCC3)cc2)cc1	Plk1 PBD FP 39.2 | Redox H2O2 DR inactive
COc1ccc2nc(NC(=S)N(C)C)sc2c1	none
Cc1ccccc1OCC(=O)OC(C)CN1CCN(C)CC1 (stereo not given)	PTPN22 act 48 | LYP act confirm inactive
Cc1ccc(C2=NOC(C)(c3nnc(Cc4ccccc4)o3)C2)cc1 (stereo not given)	none (no result: PTPN22 act, Rev-RRE block, PLK1 kinase inh, Plk1 PBD FP, PTPN22 inh 2)
C#CCNC(=O)C1=C[C@@H](c2coc3ccccc3c2=O)C[C@@H](OCc2ccc(CO)cc2)O1	none (no result: PTPN22 act, Rev-RRE block, PLK1 kinase inh, Plk1 PBD FP, PTPN22 inh 2)
Cc1ccc(NS(=O)(=O)c2cc(C(=O)NCc3ccccn3)ccc2Cl)cc1C	none
Cc1nnc(NC(=O)c2ccccc2F)s1	PTPN22 act 38 | LYP act confirm inactive
CCO[C@@H]1OC(C(=O)NCc2ccccc2)=C[C@H](c2ccc(Br)cc2)[C@H]1CCCO	none (no result: PTPN22 act, Rev-RRE block, PLK1 kinase inh, Plk1 PBD FP, PTPN22 inh 2)
Cc1ccc(S(=O)(=O)N(c2nc(N(C)C)nc(N(C)C)n2)n2cnnc2)cc1	none (no result: PTPN22 act, Rev-RRE block, PLK1 kinase inh, Plk1 PBD FP, PTPN22 inh 2)
